This test can be described thus: Inhibition of carbapenems-resistant Pseudomonas aeruginosa MSC15369 metallo-beta-lactamase IMP-1 expressed in Escherichia coli after 20 mins by spectrophotometry. The essentials: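 IMP-1 purified from cell extracts by Ni-NTA; 1.0 nM enzyme in 50 mM HEPES pH 7.5 with 100 µM ZnSO4 and 20 µg/ml BSA, preincubated with inhibitor 20 min at room temperature; nitrocefin substrate, initial velocity read at 490 nm; IC50 determined.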

Experimental findings from ChEMBL document CHEMBL1155308, “Metallo-beta-lactamase inhibitory activity of phthalic acid derivatives” (Bioorg Med Chem Lett, 2009) are described below.

Molecules are shown by their SMILES.

In general, IC50 refers to the midpoint of a concentration-inhibition curve. Consider `O=C(O)c1cccc(-c2ccccc2)c1C(=O)O`, for which half-maximal inhibition (IC50) was put at 0.968 µM.
The value for `O=C(O)c1cccc(-c2cccc(C(=O)O)c2C(=O)O)c1` was 17.9 µM; that for `O=C(O)c1cccc(-c2ccc(O)cc2)c1C(=O)O` was 1.55 µM.
Consider `CC(C)(C)c1ccc(C(=O)O)c(C(=O)O)c1`, for which the 50% inhibitory concentration (IC50) is above 300 µM.
The figure for `O=C(O)c1ccccc1-c1cccc(C(=O)O)c1C(=O)O` is 207 µM.
In the case of `Cc1ccc(C(=O)O)c(C(=O)O)c1`, the IC50 is above 300 µM.
The compound `O=C(O)c1cccc(-c2ccccc2O)c1C(=O)O` returned an IC50 of 2.44 µM. In other words, the single-digit micromolar range.
On to `O=C(O)c1ccc(-c2ccccc2)cc1C(=O)O`, for which the half-inhibitory concentration (IC50) was above 300 µM.
`O=C(O)c1ccc(-c2cccc(C(=O)O)c2C(=O)O)cc1` came in with an IC50 of 2.25 µM.
`CCCCc1ccc(C(=O)O)c(C(=O)O)c1` displayed a half-maximal inhibitory concentration (IC50) of 243 µM.
Take `O=C(O)c1cccc(CCCO)c1C(=O)O`: the concentration for half-maximal inhibition (IC50) came to 13.2 µM. Compared with the last compound, the IC50 is about 18-fold lower.
`O=C(O)c1cccc(-c2cccc(O)c2)c1C(=O)O` yielded a half-inhibitory concentration (IC50) of 1.75 µM.
Regarding `O=C(O)c1ccccc1C(=O)O` [PHTHALIC ACID], the IC50 was above 100 µM.
`Cc1cccc(C(=O)O)c1C(=O)O`: the half-inhibitory concentration (IC50) is 160 µM.
The compound `CCCCc1ccc(C(=O)O)c(C(=O)O)c1C` gave a half-inhibitory concentration (IC50) of 16 µM. This IC50 is about 10-fold lower than that of the compound before.
